From ChEMBL document CHEMBL4038268, “Methylpyrrole inhibitors of BET bromodomains” (Bioorg Med Chem Lett, 2017)

Columns and labels:
OPM-2 [1] = test: Antitumor activity against human OPM2 cells xenografted in SCID-Beige mouse assessed as tumor growth inhibition at 30 mg/kg, po qd for 21 days measured twice per week during compound dosing relative to control; type: functional; settings: OPM-2, po, 504 h, read-out: TGI
[2] = biological target: Bromodomain-containing protein 7 (Homo sapiens, UniProt Q9NPI1); test: Inhibition of human BRD7 (L125 to R254 residues) expressed in mammalian expression system by BROMOscan assay
Sequence of Bromodomain-containing protein 7 (Q9NPI1 whole entry, the tested form may be a part, canonical isoform): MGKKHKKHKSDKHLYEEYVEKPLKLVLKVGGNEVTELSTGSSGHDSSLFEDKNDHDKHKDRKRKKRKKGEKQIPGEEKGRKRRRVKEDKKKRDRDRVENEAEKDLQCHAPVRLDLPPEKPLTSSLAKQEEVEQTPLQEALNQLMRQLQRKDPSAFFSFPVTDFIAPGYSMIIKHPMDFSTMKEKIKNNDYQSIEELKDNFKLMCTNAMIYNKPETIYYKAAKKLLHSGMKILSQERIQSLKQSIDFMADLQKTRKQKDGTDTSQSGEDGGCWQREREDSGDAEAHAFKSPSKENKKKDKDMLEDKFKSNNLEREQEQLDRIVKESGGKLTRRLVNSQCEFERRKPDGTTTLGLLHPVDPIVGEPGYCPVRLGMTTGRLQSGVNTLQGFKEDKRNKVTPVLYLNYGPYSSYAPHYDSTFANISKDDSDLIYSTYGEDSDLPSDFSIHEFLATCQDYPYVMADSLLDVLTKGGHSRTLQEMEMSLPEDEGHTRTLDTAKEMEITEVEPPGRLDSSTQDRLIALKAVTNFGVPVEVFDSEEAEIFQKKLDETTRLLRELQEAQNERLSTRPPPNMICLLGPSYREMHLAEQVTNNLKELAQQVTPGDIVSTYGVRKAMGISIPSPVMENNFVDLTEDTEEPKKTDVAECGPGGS

[3] = biological target: Bromodomain-containing protein 9 (Homo sapiens) (UniProt Q9H8M2); test: Inhibition of human BRD9 isoform 1 (R130 to V259 residues) expressed in bacterial expression system at 1 uM by BROMOscan assay relative to control
Sequence of Bromodomain-containing protein 9 (Homo sapiens) (Q9H8M2 whole entry, the tested form may be a part, canonical isoform): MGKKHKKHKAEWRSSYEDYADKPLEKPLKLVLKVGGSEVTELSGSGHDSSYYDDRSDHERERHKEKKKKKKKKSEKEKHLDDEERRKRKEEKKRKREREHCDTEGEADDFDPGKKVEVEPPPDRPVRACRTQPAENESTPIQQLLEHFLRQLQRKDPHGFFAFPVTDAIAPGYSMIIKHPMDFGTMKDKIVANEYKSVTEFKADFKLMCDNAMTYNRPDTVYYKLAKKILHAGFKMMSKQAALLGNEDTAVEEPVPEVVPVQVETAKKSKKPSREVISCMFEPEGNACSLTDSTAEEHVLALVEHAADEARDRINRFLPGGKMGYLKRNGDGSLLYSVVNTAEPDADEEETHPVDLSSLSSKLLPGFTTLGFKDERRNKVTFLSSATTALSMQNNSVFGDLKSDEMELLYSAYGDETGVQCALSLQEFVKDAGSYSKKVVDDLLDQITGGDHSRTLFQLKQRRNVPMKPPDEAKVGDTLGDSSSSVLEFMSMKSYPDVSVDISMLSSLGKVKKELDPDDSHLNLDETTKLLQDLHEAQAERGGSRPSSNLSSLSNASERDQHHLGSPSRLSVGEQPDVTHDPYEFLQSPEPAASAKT

[4] = biological target: Chromatin remodeling regulator CECR2 (Homo sapiens, UniProt Q9BXF3); test: Inhibition of human CECR2 (P423 to D543 residues) expressed in bacterial expression system by BROMOscan assay
[5] = biological target: Histone acetyltransferase KAT2A (Homo sapiens, UniProt Q92830); test: Inhibition of human GCN5L2 (E726 to K837 residues) expressed in bacterial expression system by BROMOscan assay
Protein polybromo-1 = Protein polybromo-1 (Homo sapiens, UniProt Q86U86); test: Inhibition of human PBRM1 bromodomain 5 (S645 to D766 residues) expressed in bacterial expression system by BROMOscan assay
Sequence of Protein polybromo-1 (Q86U86 whole entry, the tested form may be a part): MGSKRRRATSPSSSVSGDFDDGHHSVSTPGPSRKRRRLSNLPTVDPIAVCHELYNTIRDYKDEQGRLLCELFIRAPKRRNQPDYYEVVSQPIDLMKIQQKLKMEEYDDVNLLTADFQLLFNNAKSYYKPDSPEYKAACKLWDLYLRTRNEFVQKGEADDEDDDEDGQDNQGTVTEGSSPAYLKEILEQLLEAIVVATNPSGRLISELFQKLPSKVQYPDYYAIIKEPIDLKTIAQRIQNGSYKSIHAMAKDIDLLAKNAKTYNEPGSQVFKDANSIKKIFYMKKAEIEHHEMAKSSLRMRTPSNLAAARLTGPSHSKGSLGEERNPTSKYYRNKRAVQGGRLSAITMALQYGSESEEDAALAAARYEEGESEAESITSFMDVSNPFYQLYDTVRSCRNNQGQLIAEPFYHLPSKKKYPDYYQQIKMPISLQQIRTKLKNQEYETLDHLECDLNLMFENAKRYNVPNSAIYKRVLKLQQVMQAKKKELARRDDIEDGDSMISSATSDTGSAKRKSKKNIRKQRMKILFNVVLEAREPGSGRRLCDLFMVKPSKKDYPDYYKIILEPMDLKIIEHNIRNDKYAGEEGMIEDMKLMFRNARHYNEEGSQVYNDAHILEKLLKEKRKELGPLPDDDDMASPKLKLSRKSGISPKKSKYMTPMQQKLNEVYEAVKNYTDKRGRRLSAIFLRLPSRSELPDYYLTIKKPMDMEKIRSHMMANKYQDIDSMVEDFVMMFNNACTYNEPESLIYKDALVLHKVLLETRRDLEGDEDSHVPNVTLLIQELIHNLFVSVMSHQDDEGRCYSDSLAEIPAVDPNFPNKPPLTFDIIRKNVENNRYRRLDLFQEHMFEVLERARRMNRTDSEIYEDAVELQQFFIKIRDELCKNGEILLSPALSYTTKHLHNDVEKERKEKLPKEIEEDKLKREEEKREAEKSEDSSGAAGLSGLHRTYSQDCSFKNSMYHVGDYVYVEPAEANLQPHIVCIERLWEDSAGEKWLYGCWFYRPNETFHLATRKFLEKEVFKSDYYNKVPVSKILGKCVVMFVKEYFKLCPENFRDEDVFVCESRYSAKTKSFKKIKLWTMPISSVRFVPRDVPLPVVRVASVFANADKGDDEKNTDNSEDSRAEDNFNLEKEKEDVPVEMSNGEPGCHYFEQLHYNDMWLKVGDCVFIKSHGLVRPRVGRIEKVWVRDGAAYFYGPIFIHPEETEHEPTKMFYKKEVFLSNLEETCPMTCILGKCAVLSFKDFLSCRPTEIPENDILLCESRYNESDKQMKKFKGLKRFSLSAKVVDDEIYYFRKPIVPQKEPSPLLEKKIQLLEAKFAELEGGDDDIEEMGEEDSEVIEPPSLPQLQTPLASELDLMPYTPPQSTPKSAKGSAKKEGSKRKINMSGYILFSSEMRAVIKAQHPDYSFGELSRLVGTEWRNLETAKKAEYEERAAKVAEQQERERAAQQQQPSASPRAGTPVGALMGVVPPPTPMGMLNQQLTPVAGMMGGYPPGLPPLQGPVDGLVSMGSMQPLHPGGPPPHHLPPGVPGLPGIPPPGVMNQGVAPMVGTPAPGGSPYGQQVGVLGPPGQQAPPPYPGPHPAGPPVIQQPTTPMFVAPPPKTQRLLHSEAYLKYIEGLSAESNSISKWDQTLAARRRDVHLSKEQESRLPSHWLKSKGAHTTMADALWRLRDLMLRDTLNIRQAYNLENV

[6] = biological target: SWI/SNF-related matrix-associated actin-dependent regulator of chromatin subfamily A member 2 (Homo sapiens, UniProt P51531); test: Inhibition of human SMARCA2 (S1377 to Q1486 residues) expressed in bacterial expression system by BROMOscan assay
Sequence of SWI/SNF-related matrix-associated actin-dependent regulator of chromatin subfamily A member 2 (P51531 whole entry, the tested form may be a part): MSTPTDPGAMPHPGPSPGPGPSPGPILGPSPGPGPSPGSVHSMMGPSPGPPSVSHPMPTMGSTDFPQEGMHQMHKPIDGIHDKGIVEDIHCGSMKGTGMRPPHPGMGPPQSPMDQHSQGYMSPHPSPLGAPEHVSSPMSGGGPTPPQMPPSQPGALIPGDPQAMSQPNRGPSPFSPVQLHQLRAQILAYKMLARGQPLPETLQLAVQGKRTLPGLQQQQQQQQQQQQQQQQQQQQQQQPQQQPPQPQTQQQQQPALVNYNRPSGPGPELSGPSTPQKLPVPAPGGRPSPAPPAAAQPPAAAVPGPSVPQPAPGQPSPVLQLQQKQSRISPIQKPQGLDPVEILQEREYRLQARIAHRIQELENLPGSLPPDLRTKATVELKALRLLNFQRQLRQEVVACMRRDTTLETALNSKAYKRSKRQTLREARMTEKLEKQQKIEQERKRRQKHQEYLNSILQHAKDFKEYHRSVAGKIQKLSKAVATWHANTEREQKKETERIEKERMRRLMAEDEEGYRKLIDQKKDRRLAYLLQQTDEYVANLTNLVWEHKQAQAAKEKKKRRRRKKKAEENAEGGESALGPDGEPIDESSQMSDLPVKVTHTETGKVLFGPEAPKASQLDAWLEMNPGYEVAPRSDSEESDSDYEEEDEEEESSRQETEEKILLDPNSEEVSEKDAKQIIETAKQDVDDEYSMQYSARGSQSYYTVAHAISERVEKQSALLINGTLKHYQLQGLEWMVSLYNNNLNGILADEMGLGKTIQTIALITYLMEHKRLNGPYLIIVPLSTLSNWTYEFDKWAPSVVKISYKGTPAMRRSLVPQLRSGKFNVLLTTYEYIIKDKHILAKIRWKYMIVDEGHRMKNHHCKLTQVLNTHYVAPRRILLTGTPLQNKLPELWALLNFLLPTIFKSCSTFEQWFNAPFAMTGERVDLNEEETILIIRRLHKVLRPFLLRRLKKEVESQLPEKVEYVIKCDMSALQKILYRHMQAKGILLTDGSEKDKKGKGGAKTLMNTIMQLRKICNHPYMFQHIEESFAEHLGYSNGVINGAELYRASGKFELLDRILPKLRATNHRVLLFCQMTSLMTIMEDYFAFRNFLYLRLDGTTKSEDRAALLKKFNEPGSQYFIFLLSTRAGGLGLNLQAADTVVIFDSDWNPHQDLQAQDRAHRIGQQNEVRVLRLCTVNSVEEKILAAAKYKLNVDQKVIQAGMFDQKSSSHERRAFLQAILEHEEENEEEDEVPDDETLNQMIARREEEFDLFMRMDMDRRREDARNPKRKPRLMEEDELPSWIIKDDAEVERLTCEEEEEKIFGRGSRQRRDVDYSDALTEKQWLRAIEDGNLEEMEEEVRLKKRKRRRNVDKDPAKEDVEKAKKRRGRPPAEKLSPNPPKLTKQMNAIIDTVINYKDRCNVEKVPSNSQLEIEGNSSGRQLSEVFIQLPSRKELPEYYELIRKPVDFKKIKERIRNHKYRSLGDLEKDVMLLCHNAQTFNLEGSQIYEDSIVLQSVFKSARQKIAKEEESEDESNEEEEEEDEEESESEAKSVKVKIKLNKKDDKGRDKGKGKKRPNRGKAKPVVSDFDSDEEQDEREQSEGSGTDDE

[7] = biological target: Transcription initiation factor TFIID subunit 1-like (Homo sapiens, UniProt Q8IZX4); test: Inhibition of human TAF1L (Q1523 to D1654 residues) expressed in bacterial expression system by BROMOscan assay
[8] = biological target: SWI/SNF-related matrix-associated actin-dependent regulator of chromatin subfamily A member 4 (Homo sapiens, UniProt P51532); test: Inhibition of human SMARCA4 (A1448 to S1575 residues) expressed in bacterial expression system by BROMOscan assay
Mus musculus [9] = test: Toxicity in SCID-Beige mouse assessed as body weight loss at 30 mg/kg, po qd for 21 days measured during compound dosing relative to control; type: organism-based; settings: in vivo, 504 h
OPM-2 [10] = test: Antitumor activity against human OPM2 cells xenografted in SCID-Beige mouse assessed as tumor growth inhibition at 100 mg/kg, po qd for 14 days measured twice per week during compound dosing relative to control; type: functional; settings: OPM-2, po, 336 h, read-out: TGI
Outline: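 OPM-2 multiple myeloma xenografts in mice dosed orally over 14 days. Either once daily at 100 mg/kg or twice daily at 50 mg/kg ×2, the same total dose. Tumor growth inhibition was calculated over the treatment period. Mean ± SE, n = 10 per group.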

[11] = Toxicity in po dosed SCID-Beige mouse administered once daily; type: organism-based; settings: in vivo
Outline: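 Oral once-daily dosing in mice bearing OPM-2 multiple myeloma xenografts. Tolerability was judged from mean body-weight loss over the course of the study.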

OPM-2 [12] = test: Antitumor activity against human OPM2 cells xenografted in SCID-Beige mouse assessed as tumor growth inhibition at 100 mg/kg, po bid for 14 days measured twice per week during compound dosing relative to control; type: functional; settings: OPM-2, po, 336 h, read-out: TGI
[13] = biological target: Histone acetyltransferase KAT2B (Homo sapiens, UniProt Q92831); test: Inhibition of human PCAF (G715 to D831 residues) expressed in mammalian expression system by BROMOscan assay
[14] = biological target: Bromodomain-containing protein 1 (Homo sapiens, UniProt O95696); test: Inhibition of human BRD1 (E556 to A688 residues) expressed in bacterial expression system by BROMOscan assay
CREB-binding protein = CREB-binding protein (Homo sapiens, UniProt Q92793); test: Inhibition of human CREBBP (R1081 to G1197 residues) expressed in bacterial expression system by BROMOscan assay
[15] = biological target: Bromodomain adjacent to zinc finger domain protein 2B (Homo sapiens, UniProt Q9UIF8); test: Inhibition of human BAZ2B (S2054 to S2168 residues) expressed in bacterial expression system by BROMOscan assay
OPM-2 [16] = test: Antitumor activity against human OPM2 cells xenografted in SCID-Beige mouse assessed as tumor growth inhibition at 150 mg/kg, po qd for 21 days measured twice per week during compound dosing relative to control; type: functional; settings: OPM-2, po, 504 h, read-out: TGI
Mus musculus [17] = test: Toxicity in SCID-Beige mouse assessed as body weight loss at 150 mg/kg, po qd for 21 days measured during compound dosing relative to control; type: organism-based; settings: in vivo, 504 h

SMILES	inhibition in vivo at 30 mg/kg (OPM-2 [1]) [%]	IC50 [2] [nM]	inhibition [3] [%]	IC50 [4] [nM]	IC50 [5] [nM]	IC50 (Protein polybromo-1) [nM]	IC50 [6] [nM]	IC50 [7] [nM]	IC50 [8] [nM]	Activity (Mus musculus [9]) [%]	inhibition in vivo at 100 mg/kg (OPM-2 [10]) [%]	MTD [11] [mg/kg/day]	inhibition in vivo at 100 mg/kg (OPM-2 [12]) [%]	IC50 [13] [nM]	IC50 [14] [nM]	IC50 (CREB-binding protein) [nM]	IC50 [15] [nM]	inhibition in vivo at 150 mg/kg (OPM-2 [16]) [%]	Activity (Mus musculus [17]) [%]
Cn1cc(-c2cc(S(C)(=O)=O)ccc2Oc2ccc(F)cc2F)c2cc[nH]c(=O)c21	64	> 1000	88	> 1000	> 1000	> 1000	> 1000	> 1000	> 1000	1 to 3									
Cc1[nH]c(-c2cc(NS(C)(=O)=O)ccc2Oc2ccccc2)c2c1C(=O)CCC2		> 1000	67	> 1000	> 1000	> 1000	1000	> 1000	> 1000		53	100	73	> 1000	> 1000	1000	> 1000		
Cc1[nH]c(-c2cc(S(C)(=O)=O)ccc2Oc2ccc(F)cc2F)c2c1C(=O)NCC2															> 1000	1000	> 1000	68	1 to 3
